Screens deposited in PubChem BioAssay by Sanford-Burnham Center for Chemical Genomics.
Sampled rows, rich in hits. Any-hit rate of the full collection: about 3.1%.
SENP6 inh – inhibitors of human SENP6 protease. Recombinant SENP6 catalytic domain, aminoluciferin luminescence. inhibition, % at 10 µM. 330,000 tested, 1.8% active;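 active means inhibition above about 50% at the single tested dose, limit read from the data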;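 further: plate controls were DMSO wells with enzyme for no effect and DMSO wells lacking enzyme for full effect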
SENP8 block-1 – blocks the human protease SENP8; purified SENP8, Z-RLRGG-aminoluciferin cleavage, luminescence; Q96LD8; 330,000 tested, 1.2% active; inhibition, % at 10 µM; in the data active means inhibition above about 50%
Target sequence (Q96LD8 whole entry, looked up): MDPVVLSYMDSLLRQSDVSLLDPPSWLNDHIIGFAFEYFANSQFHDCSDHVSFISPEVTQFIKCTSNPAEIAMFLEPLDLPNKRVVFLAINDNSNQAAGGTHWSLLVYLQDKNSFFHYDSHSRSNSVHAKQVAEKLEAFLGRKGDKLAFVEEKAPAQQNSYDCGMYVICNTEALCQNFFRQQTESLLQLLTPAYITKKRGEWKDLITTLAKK
UBC13 polyUb – human UBC13 polyubiquitination inhibition; P61088; UBC13 polyubiquitin chain formation, TR-FRET; inhibition, % at 20 µM; 330,000 tested, 0.47% active; in the data active means inhibition above about 45%, passing the limit was not always enough
SENP7 inh – inhibitors of human SENP7 protease. inhibition, % at 5 µM. recombinant SENP7, Z-RLRGG-aminoluciferin luminescence, 40 min. Q9BQF6. AID 434973. 330,000 tested, 1.5% active;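 active means inhibition above about 50% at the single test dose, limit read from the data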;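 further: plate controls were DMSO with enzyme for no effect and no enzyme buffer wells for full effect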
SENP8 block-2 – blocks human SENP8 cleavage of Nedd8 substrate. Q96LD8. recombinant SENP8, Nedd8 substrate fluorescence. inhibition, % at 20 µM. 360,000 tested, 0.64% active. AID 602440; in the data active means inhibition mostly above about 40%, no sharp cut-off; inactive means mostly below about 27%
Apaf1 inhib – inhibitors of human Apaf-1 apoptosome | 330,000 tested, 0.71% active | reconstituted apoptosome caspase-3 activity, DEVD-Rh110 fluorescence | inhibition, % at 20 µM | O14727; active means inhibition of at least 40% at 20 µM;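 further: plate controls were DMSO wells for no effect and DEVD-CHO caspase inhibitor wells for full effect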
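Material: reconstituted apoptosome with Apaf-1, cytochrome c, caspase-9, procaspase-3, dATP. Technique: Rh110 fluorescence intensity. Buffer or medium: pH 7.5 Hepes buffer with CHAPS, BSA, DTT. Times: 30 min plus 50 min, RT.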
SENP8 conf – human SENP8 inhibition, confirmed; AID 488912; 6,200 tested, 40% active; inhibition, % at 12.5 µM; Recombinant SENP8, Z-RLRGG-aminoluciferin luminescence, 60 min; shares compounds with SENP7 inh;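 active means mean inhibition across replicates above about 50%, limit read from the data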
SENP6 conf – confirmation of human SENP6 protease inhibitors; recombinant SENP6, Z-RLRGG-aminoluciferin luminescence; inhibition, % at 12.5 µM; 6,200 tested, 58% active; shares compounds with SENP7 inh
SENP7 confirm – confirmation of human SENP7 protease inhibitors; shares compounds with SENP7 inh; recombinant SENP7, Z-RLRGG-aminoluciferin luminescence, 40 min; inhibition, % at 12.5 µM; 6,200 tested, 69% active; AID 488917
Casp3 SENP sel – caspase-3 inhibition (SENP selectivity assay); purified caspase-3, Z-DEVD-aminoluciferin luminescence, 60 min; AID 488918; 6,200 tested, 60% active; inhibition, % at 12.5 µM; shares compounds with SENP7 inh;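 active means mean inhibition above about 50%, limit read from the data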;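 further: plate controls were enzyme with DMSO for no effect and wells without caspase-3 for full effect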
Target sequence (P42574 28-227 limits assumed): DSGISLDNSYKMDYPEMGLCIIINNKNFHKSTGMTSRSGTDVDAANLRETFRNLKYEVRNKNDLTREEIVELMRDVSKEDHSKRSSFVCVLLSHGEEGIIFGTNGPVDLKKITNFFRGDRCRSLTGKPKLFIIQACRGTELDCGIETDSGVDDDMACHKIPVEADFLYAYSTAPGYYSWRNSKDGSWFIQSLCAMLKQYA
Luc interf – luminescence interference (SENP counter-screen). shares compounds with SENP7 inh. Pre-incubated SENP8/Z-RLRGG-aminoluciferin, luciferase luminescence interference. inhibition, % at 12.5 µM. 6,200 tested, 39% active. AID 488919;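 active means mean inhibition above about 50% when retested at one dose, limit read from the data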;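 further: plate controls were DMSO wells with completed reaction for no effect and substrate without enzyme for full effect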
The depositor's hits bear a star; x = no result shown.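 How the source made its calls, unless noted: active means mean inhibition above about 50% in the one-dose retest (limit read from the data); inactive means the rest.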

SMILES	SENP6 inh	SENP8 block-1	UBC13 polyUb	SENP7 inh	SENP8 block-2	Apaf1 inhib	SENP8 conf	SENP6 conf	SENP7 confirm	Casp3 SENP sel	Luc interf
Cc1nc2ccc(NC(=O)c3cc(Cl)ccn3)cc2s1	74*	60*	-1	68*	2	4	11	30	59*	37	8
COC(=O)c1cc(-c2ccc(OC)c(OC)c2)n[nH]1	-11	3	4	9	17	-3	x	x	x	x	x
CCOc1ccccc1NC(=O)C1CCN(S(=O)(=O)c2ccc(OC)c(OC)c2)CC1	-9	2	-5	71*	15	3	2	6	7	4	3
Cc1ccccc1C1=NC(c2ccc(F)cc2F)ON1 (stereo not drawn)	66*	35	1	34	20	0	-14	5	40	14	5
Cc1nn(-c2ccccc2)c(Cl)c1/C=N/Nc1ccc(Cl)c(C(=O)O)c1	100*	97*	-10	92*	-16	-12	99*	100*	103*	85*	80*
O=c1c2ccccc2oc2ccc(C#CC3(O)CCCCC3)cc12	94*	92*	16	89*	-215	27	92*	94*	99*	83*	68*
CC(C)C[C@H]1COc2cc(N3CCC[C@@H]3CO)ccc2S(=O)(=O)N1	x	x	x	x	-5	x	x	x	x	x	x
Cc1cc(C(=O)Nc2nc3ccc(Cl)cc3s2)nn1C	-7	-4	6	48	-8	-15	x	x	x	x	x
C/C(=N\Nc1nc2ccccc2s1)c1cccs1	60*	75*	8	84*	-19	29	92*	91*	98*	60*	30
O=C(Nc1ccc(NC(=O)c2ccco2)nc1)c1ccco1	-18	-5	-17	-1	-4	-1	x	x	x	x	x
Cc1ccc(C(=O)/C=C\Nc2ccc(C)c(C)c2)cc1	27	-23	5	45	-166	-2	x	x	x	x	x
N/C(=N\OC(=O)/C=C/c1ccccc1Cl)c1ccccn1	95*	86*	-8	89*	-12	-7	91*	90*	100*	85*	88*
Oc1ccc(N=Nc2ccc(Br)cc2)c(O)c1	99*	96*	-102	89*	27	6	93*	93*	98*	72*	82*
O=C(NCCOc1nc(N2CCCCC2)nc(N2CCOCC2)n1)Nc1ccccc1	-1	-1	8	5	11	6	x	x	x	x	x
Cc1ccc(-c2cc(-c3cccc(F)c3)n[nH]2)c(O)c1	78*	41	20	44	26	9	75*	72*	87*	13	19
O=C(O)C1CCCCN1c1ccccc1[N+](=O)[O-] (stereo not drawn)	x	x	x	x	0	x	x	x	x	x	x
N=c1n(CC(=O)c2ccc([N+](=O)[O-])cc2)c2ccccc2n1Cc1ccccc1	-13	0	6	1	1	-11	x	x	x	x	x
CN(C)C(=O)c1ccc(SC(=S)NCc2ccccc2)cc1	x	x	x	x	-3	x	x	x	x	x	x
CC(C)Oc1ccc(C(=O)Nc2ccc([N+](=O)[O-])cc2)cc1	61*	26	0	86*	35	-21	19	28	15	23	-1
O=C1NC(=O)/C(=C\c2ccc(OCc3ccccc3)cc2)S1	64*	45	-14	-2	16	12	17	33	-1	6	6
